Calls of active or inactive are those of the source. No cut-off for these calls is given here.
System: Escherichia coli
Experiment: Inhibition of [3H]norepinephrine binding to Escherichia coli Qsec by liposome-based scintillation counting assay
In short: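 Liposomes reconstituted with QseC were loaded with tritiated norepinephrine (5 μM) by freeze-thaw in liquid N2 and held 10 min at room temperature, so unbound signal could diffuse out. They were pelleted at 12,000g for 5 min and counted for tritium. Counts were normalized to liposomes loaded with 5 μM tyrosine. Compound was tested at 5 pM and 5 fM.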

Structure (SMILES)	Activity
Cc1ccc(N(CC2=NCCN2)c2cccc(O)c2)cc1	Active
CC(C)NCC(O)COc1cccc2ccccc12 (configuration not stated)	inactive
